# Test results from ChEMBL document CHEMBL1641423, “Novel gratisin derivatives with high antimicrobial activity and low hemolytic activity” (Bioorg Med Chem Lett, 2011).
# Where a SMILES comes first, the peptide text is derived from it. [ ]: non-standard residue; d: D form. Orn = NCCC[C@H](N)C(=O)O
# What was measured:
# [1] = test system: Bacillus subtilis; assay: Antibacterial activity against Bacillus subtilis NBRC 3513 after overnight incubation by medium dilution method; assay type: functional
# Method in brief: (§1)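 MIC by medium dilution with an inoculum of 10⁶ organisms per ml. Value is the minimum inhibitory concentration.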
# [2] = Cytotoxicity against human RBC assessed induction of hemolysis at […] after 30 mins microtiter plate reader analysis; assay type: cell-based; conditions: erythrocyte, 0.5 h
# [3] = test system: Escherichia coli; assay: Antibacterial activity against Escherichia coli NBRC l2734 after overnight incubation by medium dilution method; assay type: functional; method in brief: as §1
# [4] = test system: Staphylococcus epidermidis; assay: Antibacterial activity against Staphylococcus epidermidis NBRC 12993 after overnight incubation by medium dilution method; assay type: functional; method in brief: as §1
# [5] = test system: Pseudomonas aeruginosa; assay: Antibacterial activity against Pseudomonas aeruginosa NBRC 3080 after overnight incubation by medium dilution method; assay type: functional; method in brief: as §1
# [6] = test system: Priestia megaterium; assay: Antibacterial activity against Bacillus megaterium ATCC 19213 after overnight incubation by medium dilution method; assay type: functional; method in brief: as §1
# [7] = test system: Staphylococcus aureus; assay: Antibacterial activity against Staphylococcus aureus NBRC 12732 after overnight incubation by medium dilution method; assay type: functional; method in brief: as §1
Compound,MIC [1] [mg/L],Activity [2],MIC [3] [mg/L],MIC [4] [mg/L],MIC [5] [mg/L],MIC [6] [mg/L],MIC [7] [mg/L]
CC(C)C[C@@H]1NC(=O)[C@H](CCCN)NC(=O)[C@H](C(C)C)NC(=O)[C@@H](Cc2ccc(O)cc2)NC(=O)[C@H](CO)NC(=O)[C@@H](Cc2ccccc2)NC(=O)[C@H](CC(C)C)NC(=O)[C@H](CCCN)NC(=O)[C@H](C(C)C)NC(=O)[C@@H](Cc2ccc(O)cc2)NC(=O)[C@H](CO)NC(=O)[C@@H](Cc2ccccc2)NC1=O,25,Non-toxic,> 100,50,> 100,50,12.5
CC(C)C[C@@H]1NC(=O)[C@H](CCCN)NC(=O)[C@H](CCCCN)NC(=O)[C@@H](Cc2ccc(O)cc2)NC(=O)[C@@H]2CCCN2C(=O)[C@@H](Cc2ccccc2)NC(=O)[C@H](CC(C)C)NC(=O)[C@H](CCCN)NC(=O)[C@H](CCCCN)NC(=O)[C@@H](Cc2ccc(O)cc2)NC(=O)[C@@H]2CCCN2C(=O)[C@@H](Cc2ccccc2)NC1=O,> 100,Non-toxic,> 100,> 100,> 100,> 100,> 100
CC(C)C[C@@H]1NC(=O)[C@H](CCCN)NC(=O)[C@H](C(C)C)NC(=O)[C@@H](Cc2ccc(O)cc2)NC(=O)[C@H](CCCNC(=N)N)NC(=O)[C@@H](Cc2ccccc2)NC(=O)[C@H](CC(C)C)NC(=O)[C@H](CCCN)NC(=O)[C@H](C(C)C)NC(=O)[C@@H](Cc2ccc(O)cc2)NC(=O)[C@H](CCCNC(=N)N)NC(=O)[C@@H](Cc2ccccc2)NC1=O,6.25,Non-toxic,12.5,6.25,50,6.25,6.25
CC(C)C[C@@H]1NC(=O)[C@H](CCCN)NC(=O)[C@H](C(C)C)NC(=O)[C@@H](Cc2ccc(O)cc2)NC(=O)[C@@H]2CCCN2C(=O)[C@@H](C)NC(=O)[C@H](CC(C)C)NC(=O)[C@H](CCCN)NC(=O)[C@H](C(C)C)NC(=O)[C@@H](Cc2ccc(O)cc2)NC(=O)[C@@H]2CCCN2C(=O)[C@@H](C)NC1=O,> 100,Non-toxic,> 100,> 100,> 100,> 100,> 100
CC(C)C[C@@H]1NC(=O)[C@H](CCCN)NC(=O)[C@H](C(C)C)NC(=O)[C@@H](Cc2ccc(O)cc2)NC(=O)[C@@H]2CCCN2C(=O)[C@@H](Cc2ccccc2)NC(=O)[C@H](CC(C)C)NC(=O)[C@H](CCCN)NC(=O)[C@H](C(C)C)NC(=O)[C@@H](Cc2ccc(O)cc2)NC(=O)[C@@H]2CCCN2C(=O)[C@@H](Cc2ccccc2)NC1=O [GRATISIN],6.25,Toxic,100,12.5,100,6.25,6.25
CC(C)C[C@@H]1NC(=O)[C@H](C)NC(=O)[C@H](C(C)C)NC(=O)[C@@H](Cc2ccc(O)cc2)NC(=O)[C@@H]2CCCN2C(=O)[C@@H](Cc2ccccc2)NC(=O)[C@H](CC(C)C)NC(=O)[C@H](C)NC(=O)[C@H](C(C)C)NC(=O)[C@@H](Cc2ccc(O)cc2)NC(=O)[C@@H]2CCCN2C(=O)[C@@H](Cc2ccccc2)NC1=O,> 50,Non-toxic,> 50,> 50,> 50,> 50,> 50
CC(C)C[C@@H]1NC(=O)[C@H](CCCN)NC(=O)[C@H](C(C)C)NC(=O)[C@@H](C)NC(=O)[C@@H]2CCCN2C(=O)[C@@H](Cc2ccccc2)NC(=O)[C@H](CC(C)C)NC(=O)[C@H](CCCN)NC(=O)[C@H](C(C)C)NC(=O)[C@@H](C)NC(=O)[C@@H]2CCCN2C(=O)[C@@H](Cc2ccccc2)NC1=O (cyclo(L[dF]P[dA]V[Orn]L[dF]P[dA]V[Orn])),12.5,Non-toxic,> 100,25,> 100,12.5,12.5
CC(C)C[C@@H]1NC(=O)[C@H](CCCN)NC(=O)[C@H](C(C)C)NC(=O)[C@@H](Cc2ccc(O)cc2)NC(=O)[C@H](CCCCN)NC(=O)[C@@H](Cc2ccccc2)NC(=O)[C@H](CC(C)C)NC(=O)[C@H](CCCN)NC(=O)[C@H](C(C)C)NC(=O)[C@@H](Cc2ccc(O)cc2)NC(=O)[C@H](CCCCN)NC(=O)[C@@H](Cc2ccccc2)NC1=O,6.25,Non-toxic,25,6.25,100,6.25,6.25
CC(C)[C@@H]1NC(=O)[C@@H](Cc2ccc(O)cc2)NC(=O)[C@@H]2CCCN2C(=O)[C@@H](Cc2ccccc2)NC(=O)[C@H](C)NC(=O)[C@H](CCCN)NC(=O)[C@H](C(C)C)NC(=O)[C@@H](Cc2ccc(O)cc2)NC(=O)[C@@H]2CCCN2C(=O)[C@@H](Cc2ccccc2)NC(=O)[C@H](C)NC(=O)[C@H](CCCN)NC1=O,100,Non-toxic,> 100,> 100,> 100,100,100
CC(C)C[C@@H]1NC(=O)[C@H](CCCN)NC(=O)[C@H](C)NC(=O)[C@@H](Cc2ccc(O)cc2)NC(=O)[C@@H]2CCCN2C(=O)[C@@H](Cc2ccccc2)NC(=O)[C@H](CC(C)C)NC(=O)[C@H](CCCN)NC(=O)[C@H](C)NC(=O)[C@@H](Cc2ccc(O)cc2)NC(=O)[C@@H]2CCCN2C(=O)[C@@H](Cc2ccccc2)NC1=O,12.5,Non-toxic,> 100,25,> 100,12.5,6.25
CC(C)C[C@@H]1NC(=O)[C@H](CCCN)NC(=O)[C@H](C(C)C)NC(=O)[C@@H](Cc2ccc(O)cc2)NC(=O)[C@H](C)NC(=O)[C@@H](Cc2ccccc2)NC(=O)[C@H](CC(C)C)NC(=O)[C@H](CCCN)NC(=O)[C@H](C(C)C)NC(=O)[C@@H](Cc2ccc(O)cc2)NC(=O)[C@H](C)NC(=O)[C@@H](Cc2ccccc2)NC1=O,12.5,Non-toxic,> 100,50,> 100,25,12.5
